Key:
CCRF-CEM = assay: Growth inhibition of human CCRF-CEM cells after 48 hrs by sulforhodamine B assay; format: functional
How it was run: (§1)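 Dose–response in each cell line over at least five concentrations at 10-fold dilutions, with 48 h continuous exposure and sulforhodamine B read-out.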

PC-3 = assay: Growth inhibition of human PC3 cells after 48 hrs by sulforhodamine B assay; format: functional; details: PC-3, 48 h
How it was run: (§2)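 Panel of 60 human cancer cell lines; for each compound, dose–response curves per cell line measured at a minimum of five concentrations at 10-fold dilutions. Cells exposed continuously to drug for 48 h, and growth was read out by sulforhodamine B staining.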

HCC 2998 = assay: Growth inhibition of human HCC2998 cells after 48 hrs by sulforhodamine B assay; format: functional; details: HCC 2998, 48 h; how it was run: as §2
HOP-92 = assay: Growth inhibition of human HOP92 cells after 48 hrs by sulforhodamine B assay; format: functional; details: HOP-92, 48 h; how it was run: as §2
IGROV-1 = assay: Growth inhibition of human IGROV1 cells after 48 hrs by sulforhodamine B assay; format: functional; details: IGROV-1, 48 h; how it was run: as §2
SK-OV-3 = assay: Growth inhibition of human SKOV3 cells after 48 hrs by sulforhodamine B assay; format: functional; details: SK-OV-3, 48 h; how it was run: as §2
Hs-578T = assay: Growth inhibition of human Hs 578T cells after 48 hrs by sulforhodamine B assay; format: functional; how it was run: as §2
HL-60 = assay: Growth inhibition of human HL-60(TB) cells after 48 hrs by sulforhodamine B assay; format: functional; details: HL-60, 48 h; how it was run: as §2
KM12 = assay: Growth inhibition of human KM12 cells after 48 hrs by sulforhodamine B assay; format: functional; details: KM12, 48 h; how it was run: as §2
M14 = assay: Growth inhibition of human M14 cells after 48 hrs by sulforhodamine B assay; format: functional; details: M14, 48 h; how it was run: as §2
NCI-H460 = assay: Growth inhibition of human NCI-H460 cells after 48 hrs by sulforhodamine B assay; format: functional; details: NCI-H460, 48 h; how it was run: as §2
MCF7 = assay: Growth inhibition of human MCF7 cells after 48 hrs by sulforhodamine B assay; format: functional; details: MCF7, 48 h; how it was run: as §2
CAKI-1 = assay: Growth inhibition of human Caki1 cells after 48 hrs by sulforhodamine B assay; format: functional; details: CAKI-1, 48 h; how it was run: as §1
A498 = assay: Growth inhibition of human A498 cells after 48 hrs by sulforhodamine B assay; format: functional; details: A498, 48 h; how it was run: as §1
SK-MEL-2 = assay: Growth inhibition of human SK-MEL-2 cells after 48 hrs by sulforhodamine B assay; format: functional; details: SK-MEL-2, 48 h; how it was run: as §2
[1] = Growth inhibition of human […] cells after 48 hrs by sulforhodamine B assay; format: functional; how it was run: as §2
NCI/ADR-RES = assay: Growth inhibition of human NCI/ADR-RES cells after 48 hrs by sulforhodamine B assay; format: functional; how it was run: as §2
786-0 = assay: Growth inhibition of human 786-0 cells after 48 hrs by sulforhodamine B assay; format: functional; details: 786-0, 48 h; how it was run: as §1
T47D = assay: Growth inhibition of human T47D cells after 48 hrs by sulforhodamine B assay; format: functional; how it was run: as §2
MDA-MB-231 = assay: Growth inhibition of human MDA-MB-231 cells after 48 hrs by sulforhodamine B assay; format: functional; details: MDA-MB-231, 48 h; how it was run: as §2
OVCAR-5 = assay: Growth inhibition of human OVCAR5 cells after 48 hrs by sulforhodamine B assay; format: functional; details: OVCAR-5, 48 h; how it was run: as §2
K562 = assay: Growth inhibition of human K562 cells after 48 hrs by sulforhodamine B assay; format: functional; details: K562, 48 h; how it was run: as §2
U-251 = assay: Growth inhibition of human U251 cells after 48 hrs by sulforhodamine B assay; format: functional; details: U-251, 48 h; how it was run: as §2
HOP-62 = assay: Growth inhibition of human HOP62 cells after 48 hrs by sulforhodamine B assay; format: functional; details: HOP-62, 48 h; how it was run: as §2
SW-620 = assay: Growth inhibition of human SW620 cells after 48 hrs by sulforhodamine B assay; format: functional; details: SW-620, 48 h; how it was run: as §2
HCT-116 = assay: Growth inhibition of human HCT116 cells after 48 hrs by sulforhodamine B assay; format: functional; details: HCT-116, 48 h; how it was run: as §2
NCI-H322M = assay: Growth inhibition of human NCI-H322M cells after 48 hrs by sulforhodamine B assay; format: functional; how it was run: as §2
SK-MEL-5 = assay: Growth inhibition of human SK-MEL-5 cells after 48 hrs by sulforhodamine B assay; format: functional; details: SK-MEL-5, 48 h; how it was run: as §2
SF-539 = assay: Growth inhibition of human SF539 cells after 48 hrs by sulforhodamine B assay; format: functional; details: SF-539, 48 h; how it was run: as §2
NCI-H522 = assay: Growth inhibition of human NCI-H522 cells after 48 hrs by sulforhodamine B assay; format: functional; details: NCI-H522, 48 h; how it was run: as §2
TK-10 = assay: Growth inhibition of human TK10 cells after 48 hrs by sulforhodamine B assay; format: functional; details: TK-10, 48 h; how it was run: as §2
SF-268 = assay: Growth inhibition of human SF268 cells after 48 hrs by sulforhodamine B assay; format: functional; details: SF-268, 48 h; how it was run: as §2
EKVX = assay: Growth inhibition of human EKVX cells after 48 hrs by sulforhodamine B assay; format: functional; how it was run: as §1
BT-549 = assay: Growth inhibition of human BT549 cells after 48 hrs by sulforhodamine B assay; format: functional; details: BT-549, 48 h; how it was run: as §1
DU-145 = assay: Growth inhibition of human DU145 cells after 48 hrs by sulforhodamine B assay; format: functional; details: DU-145, 48 h; how it was run: as §1
UACC-257 = assay: Growth inhibition of human UACC257 cells after 48 hrs by sulforhodamine B assay; format: functional; details: UACC-257, 48 h; how it was run: as §2
OVCAR-3 = assay: Growth inhibition of human OVCAR-3 cells after 48 hrs by sulforhodamine B assay; format: functional; details: OVCAR-3, 48 h; how it was run: as §2
UACC-62 = assay: Growth inhibition of human UACC62 cells after 48 hrs by sulforhodamine B assay; format: functional; details: UACC-62, 48 h; how it was run: as §2
UO-31 = assay: Growth inhibition of human UO31 cells after 48 hrs by sulforhodamine B assay; format: functional; details: UO-31, 48 h; how it was run: as §2
SK-MEL-28 = assay: Growth inhibition of human SK-MEL-28 cells after 48 hrs by sulforhodamine B assay; format: functional; details: SK-MEL-28, 48 h; how it was run: as §2
Malme-3M = assay: Growth inhibition of human MALME-3M cells after 48 hrs by sulforhodamine B assay; format: functional; how it was run: as §2
SR = assay: Growth inhibition of human SR cells after 48 hrs by sulforhodamine B assay; format: functional; how it was run: as §2
A549 = assay: Growth inhibition of human A549 cells after 48 hrs by sulforhodamine B assay; format: functional; details: A549, 48 h; how it was run: as §1
SNB-19 = assay: Growth inhibition of human SNB19 cells after 48 hrs by sulforhodamine B assay; format: functional; details: SNB-19, 48 h; how it was run: as §2
NCI-H226 = assay: Growth inhibition of human NCI-H226 cells after 48 hrs by sulforhodamine B assay; format: functional; details: NCI-H226, 48 h; how it was run: as §2
LOX IMVI = assay: Growth inhibition of human LOXIMVI cells after 48 hrs by sulforhodamine B assay; format: functional; how it was run: as §2
OVCAR-8 = assay: Growth inhibition of human OVCAR8 cells after 48 hrs by sulforhodamine B assay; format: functional; details: OVCAR-8, 48 h; how it was run: as §2
SNB-75 = assay: Growth inhibition of human SNB75 cells after 48 hrs by sulforhodamine B assay; format: functional; details: SNB-75, 48 h; how it was run: as §2
OVCAR-4 = assay: Growth inhibition of human OVCAR4 cells after 48 hrs by sulforhodamine B assay; format: functional; details: OVCAR-4, 48 h; how it was run: as §2
ACHN = assay: Growth inhibition of human ACHN cells after 48 hrs by sulforhodamine B assay; format: functional; how it was run: as §1
NCI-H23 = assay: Growth inhibition of human NCI-H23 cells after 48 hrs by sulforhodamine B assay; format: functional; details: NCI-H23, 48 h; how it was run: as §2
MOLT-4 = assay: Growth inhibition of human MOLT4 cells after 48 hrs by sulforhodamine B assay; format: functional; details: MOLT-4, 48 h; how it was run: as §2
SF-295 = assay: Growth inhibition of human SF295 cells after 48 hrs by sulforhodamine B assay; format: functional; details: SF-295, 48 h; how it was run: as §2
Calf thymus DNA = assay: Binding affinity to calf thymus duplex-form DNA assessed as melting temperature at 1:5 compound/DNA ratio after 18 hrs; format: nucleic-acid assay; details: Bos taurus
SN12C = assay: Growth inhibition of human SN12C cells after 48 hrs by sulforhodamine B assay; format: functional; how it was run: as §2
HCT-15 = assay: Growth inhibition of human HCT15 cells after 48 hrs by sulforhodamine B assay; format: functional; details: HCT-15, 48 h; how it was run: as §2
COLO 205 = assay: Growth inhibition of human COLO205 cells after 48 hrs by sulforhodamine B assay; format: functional; details: COLO 205, 48 h; how it was run: as §1
HT-29 = assay: Growth inhibition of human HT-29 cells after 48 hrs by sulforhodamine B assay; format: functional; details: HT-29, 48 h; how it was run: as §2
MDA-MB-435 = assay: Growth inhibition of human MDA-MB-435 cells after 48 hrs by sulforhodamine B assay; format: functional; details: MDA-MB-435, 48 h; how it was run: as §2
RXF 393 = assay: Growth inhibition of human RXF393 cells after 48 hrs by sulforhodamine B assay; format: functional; details: RXF 393, 48 h; how it was run: as §2

Compound COc1cc2c(cc1OCCCCCOc1ccc(-c3nc4ccccc4s3)cc1)N=C[C@@H]1CCCN1C2=O has a GI50 (CCRF-CEM) of 269 nM, a GI50 (PC-3) of 234 nM and a GI50 (HCC 2998) of 631 nM. It also gave a GI50 (HOP-92) of 269 nM, a GI50 (IGROV-1) of 2690 nM and a GI50 (SK-OV-3) of 2570 nM. For the same compound, the GI50 (Hs-578T) was 1320 nM, the GI50 (HL-60) was 562 nM and the GI50 (KM12) was 1550 nM. The GI50 (M14) was 324 nM, the GI50 (NCI-H460) was 347 nM and the GI50 (MCF7) was 331 nM. It also gave a GI50 (CAKI-1) of 513 nM, a GI50 (A498) of 2240 nM and a GI50 (SK-MEL-2) of 1550 nM. It also gave a GI50 [1] of 398 nM, a GI50 (NCI/ADR-RES) of 1120 nM and a GI50 (786-0) of 263 nM. It also gave a GI50 (T47D) of 234 nM, a GI50 (MDA-MB-231) of 263 nM and a GI50 (OVCAR-5) of 661 nM. For the same compound, the GI50 (K562) was 363 nM, the GI50 (U-251) was 457 nM and the GI50 (HOP-62) was 407 nM. It also gave a GI50 (SW-620) of 1020 nM, a GI50 (HCT-116) of 347 nM and a GI50 (NCI-H322M) of 1950 nM. For the same compound, the GI50 (SK-MEL-5) was 339 nM, the GI50 (SF-539) was 479 nM and the GI50 (NCI-H522) was 550 nM. It also gave a GI50 (TK-10) of 3470 nM, a GI50 (SF-268) of 3240 nM and a GI50 (EKVX) of 1550 nM. It also gave a GI50 (BT-549) of 229 nM, a GI50 (DU-145) of 355 nM and a GI50 (UACC-257) of 2240 nM. The GI50 (OVCAR-3) was 741 nM, the GI50 (UACC-62) was 1170 nM and the GI50 (UO-31) was 724 nM. The GI50 (SK-MEL-28) was 3890 nM, the GI50 (Malme-3M) was 1230 nM and the GI50 (SR) was 19.1 nM. It also gave a GI50 (A549) of 2570 nM, a GI50 (SNB-19) of 2950 nM and a GI50 (NCI-H226) of 1510 nM. It also gave a GI50 (LOX IMVI) of 240 nM, a GI50 (OVCAR-8) of 813 nM and a GI50 (SNB-75) of 1200 nM. It also gave a GI50 (OVCAR-4) of 2140 nM, a GI50 (ACHN) of 1100 nM and a GI50 (NCI-H23) of 891 nM. It also gave a GI50 (MOLT-4) of 282 nM, a GI50 (SF-295) of 776 nM and a ΔTm (Calf thymus DNA) of 4.3 °C. The GI50 (SN12C) was 813 nM, the GI50 (HCT-15) was 933 nM and the GI50 (COLO 205) was 389 nM. It also gave a GI50 (HT-29) of 457 nM, a GI50 (MDA-MB-435) of 1380 nM and a GI50 (RXF 393) of 200 nM.
